Legend:
Human alphaherpesvirus 1 [1] = experiment: Inhibition of HSV-1 ribonucleotide reductase; set-up: concentration or dose not given beside the values; conditions: concentration not given here
How it was run: (§1)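 Partially purified HSV-1 ribonucleotide reductase, assayed by reduction of purified [14C]CDP in 200 mM Hepes Na+ pH 7.7, 10 mM dithiothreitol, 2 μM CDP (500 Ci/mol, 3–4 × Km), with and without 5 μM inhibitor unless otherwise indicated. First-order kinact (per hour) and v0 of decelerating product time courses come from iterative nonlinear least squares. kinact is the net increase over the uninhibited control, and % inhibition refers to v0.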

Human alphaherpesvirus 1 [2] = experiment: Inhibitory index against HSV-1 ribonucleotide reductase
How it was run: (§2)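 Index per eq 1 combines kinact and percent inhibition of initial velocity from reductase reactions ±5 μM inhibitor (unless otherwise indicated). 0.99 is subtracted from the calculated ratio, so a non-inhibiting, non-inactivating compound scores zero. HSV-1 and human enzymes were assayed under their respective conditions.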

Human alphaherpesvirus 1 [3] = experiment: Inactivation of HSV-1 ribonucleotide reductase at rate constant K inact; how it was run: as §1
[4] = molecular target: T1, Ribonucleoside-diphosphate reductase RR1 (Homo sapiens) (UniProt P23921+Q7LG56+P31350); experiment: Inhibition of human ribonucleotide reductase; type: protein-complex assay; set-up: concentration or dose not given beside the values; conditions: concentration not given here
How it was run: (§3)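 The ATP contributed about 3 μM iron, keeping inhibitors iron-complexed. Reactions ran ±5 μM inhibitor unless otherwise indicated. kinact (per hour, net over the control) and v0 came from iterative nonlinear least-squares fits of decelerating time courses.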

[5] = molecular target: T1, Ribonucleoside-diphosphate reductase RR1 (Homo sapiens); experiment: Inhibitory index against human ribonucleotide reductase; type: protein-complex assay; how it was run: as §2
[6] = molecular target: T1, Ribonucleoside-diphosphate reductase RR1 (Homo sapiens); experiment: Inactivation of human ribonucleotide reductase at rate constant K inact; type: protein-complex assay; how it was run: as §3
[7] = molecular target: T1, Ribonucleoside-diphosphate reductase RR1 (Homo sapiens); experiment: Apparent enzyme activity measured as the ratio of HSV-1 and human enzyme inhibition induces; type: functional; conditions: Human alphaherpesvirus 1
How it was run: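 Apparent selectivity is the ratio of HSV-1 to human inhibition indices, each from eq 1 at 5 μM inhibitor or at the indicated concentration for each enzyme.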

inhibition (Human alphaherpesvirus 1 [1]) [%] | Inhibitory index (Human alphaherpesvirus 1 [2]) | kinact (Human alphaherpesvirus 1 [3]) [h⁻¹] | inhibition [4] [%] | Inhibitory index [5] | kinact [6] [h⁻¹] | Apparent selectivity (HSV-1/human inhibition index ratio) [7] | Structure (SMILES)
50 | 72 | 36 | 48 | 0.9 | 0 | 80 | C/C(=N\N=C(/S)N/N=C(\S)Nc1cccc(Cl)c1)c1ccccn1
22 | 21 | 16 | 3 | 0.03 | 0 | 680 | C/C(=N\N=C(/S)N/N=C(\S)Nc1cc(Cl)c(Cl)cc1Cl)c1ccccn1
15 | 47 | 40 | 21 | 2.8 | 2 | 17 | C/C(=N\N=C(/S)N/N=C(\S)Nc1cccc(Br)c1)c1ccccn1
10 |  | 16 |  |  |  |  | C/C(=N\N=C(/S)N/N=C(\S)Nc1ccc(C(C)(C)C)cc1)c1ccccn1
38 | 34 | 21 | 14 | 0.16 | 0 | 210 | C/C(=N\N=C(/S)N/N=C(\S)Nc1ccccc1Br)c1ccccn1
7 | 13 | 12 | 64 | 9.8 | 3 | 1.3 | C/C(=N\N=C(/S)N/N=C(\S)NC1CCCC1)c1ccccn1
18 | 35 | 29 | 23 | 5.4 | 4 | 6.5 | C/C(=N\N=C(/S)N/N=C(\S)Nc1ccccc1I)c1ccccn1
45 | 29 | 16 | 52 | 1.1 | 0 | 28 | COc1ccc(N/C(S)=N/N=C(\S)N/N=C(\C)c2ccccn2)cc1
14 | 27 | 23 | 66 | 1.9 | 0 | 14 | O=C(NNC(=S)N/N=C/c1ccccn1)Nc1ccccc1Cl
6.7 | 22 | 21 | 58 | 1.7 | 7 | 1.3 | COc1cccc(N/C(S)=N/N=C(\S)N/N=C(\C)c2ccccn2)c1
14 | 38 | 33 | 56 | 4.2 | 1.3 | 9.1 | C/C(=N\N=C(/S)N/N=C(\S)Nc1ccc([N+](=O)[O-])cc1)c1ccccn1
8 | 59 | 55 | 20 | 0.24 | 0 | 240 | C/C(=N\N=C(/S)N/N=C(\S)Nc1cc(Cl)ccc1Cl)c1ccccn1
6 | 11 | 10 | 43 | 5.9 | 3 | 1.8 | C/C(=N\N=C(/S)N/N=C(\S)Nc1ccccc1C(F)(F)F)c1ccccn1
0 | 0 | 0 |  |  |  |  | C/C(=N\NC(=O)NNC(=O)Nc1ccccc1Cl)c1ccccn1
30 | 7.5 | 5 |  |  |  |  | C/C(=N\NC(=O)N/N=C(\S)Nc1ccccc1Cl)c1ccccn1
11 | 1.2 | 1 |  |  |  |  | C/C(=N\N=C(/S)N/N=C(\S)Nc1ccccc1Cl)c1cccc[n+]1[O-]
53 | 32 | 15 |  |  |  |  | C/C(=N\Nc1nnc(Nc2ccccc2Cl)s1)c1ccccn1

Reference: ChEMBL document CHEMBL1126084, “2-Acetylpyridine thiocarbonohydrazones. Potent inactivators of herpes simplex virus ribonucleotide reductase” (J Med Chem, 1992)
